DTT redox prof = compounds producing H2O2 with reducing agent – biochemical, NIH compound library profiling, artefact control for MLSCN library redox annotation, primary screen | DTT-dependent redox cycling H2O2, phenol red/HRP absorbance; 100% = 100 µM peroxide control, 0% = buffer | activation, % at 10 µM | 0.03% of 200,000 active | AID 878;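 active = activation of at least 50% relative to the plate's high and low controls in the primary single-dose screen; inactive = activation below 50%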;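 note: compound incubated with DTT at 0.8 mM final as the reducing agent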
G6PDH CS = counter-screen for G6PDH assay hits: L. mesenteroides G6PDH inhibition; inhibition, % at 5 µM; Purified L. mesenteroides G6PDH, diaphorase/resazurin coupled fluorescence, 45 min; 0.12% of 200,000 active
Diaph inh CS = counter-screen for diaphorase-based assays: diaphorase inhibitors and chemical oxidizers. diaphorase resazurin-to-resorufin fluorescence, NADH, 16 min; bacterial (C. kluyveri) enzyme, not human. inhibition, % at 20 µM. 0.69% of 190,000 active;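 active = primary screen inhibition at 20 µM above a set limit, cut at about 50% in these data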
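System: Diaphorase enzyme from Clostridium kluyveri | Amount: Enzyme working solution with 0.14 U/mL diaphorase | Benchmarks: No-NADH positive control and DMSO neutral control | Signal: Fluorescence of resorufin formed from resazurin, Ex 544/Em 590 nm | Schedule: 16-min room-temperature incubation before reading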
Diaph act CS = activates diaphorase or chemically reduces, flagging diaphorase assay artifacts; Diaphorase/resazurin coupled assay, resorufin fluorescence, 16 min; stronger effect = higher value; 1 = vehicle wells, 0 = NADH-free wells; activation factor at 20 µM; 0.005% of 190,000 active;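 active = diaphorase activity raised at least twofold by the compound at 20 µM; inactive = activation factor below 2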
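Material: purified diaphorase enzyme from Clostridium kluyveri; Also added: 0.114 mM NADH and 0.1 mM resazurin, final amounts; Doses: single compound dose of 20 µM, 1% DMSO final; Times: 16 min enzyme reaction, ambient temperature; Detection: resorufin fluorescence, excitation 544 nm, emission 590 nm; Measure: increased resorufin signal from activators or reducing compounds.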
PfGluPho inh = PfG6PD (Plasmodium falciparum) enzyme inhibition | PfGluPho enzyme, NADPH resazurin-diaphorase fluorescence | inhibition, % at 20 µM | 0.78% of 350,000 active | AID 504690;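 active = inhibition reaching at least a set limit at 20 µM in the primary screen, cut at about 59% in these data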
L major viab = inhibitors of Leishmania major promastigote growth | inhibition, % at 10 µM | Leishmania major promastigotes, resazurin fluorescence viability | 9% of 200,000 active;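 note: promastigotes grown with compound for 44 hours at 28 °C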
Of the large screens only hits and unclear results are named; the others gave an inactive call. This is one part of a sample in which hits are shown more often than they occur. Cut-off read from the data, not from the text of the source, unless noted: active = inhibition above about 50%; inactive = the rest.

COc1cc2c(C#N)c(N3CCc4ccccc4C3)nc(N)c2c(N)n1	Diaph inh CS 61, L major viab 54
CCCCCCCCCC[n+]1cccc2c3ccccc3ccc21	L major viab 100
CC1CCN(CCCCOc2ccccc2F)CC1	none (no result: DTT redox prof, G6PDH CS, Diaph inh CS, Diaph act CS, L major viab)
Cc1ccc(S(=O)(=O)NCCSc2nnnn2-c2ccc(C(N)=O)cc2)cc1	none
CC(C)(C)C1C/C(=C/c2ccccn2)C(=O)/C(=C/c2ccccn2)C1 (stereo not given)	L major viab 100.6
Cc1ccc(NC(=O)CC(C(=O)O)c2ccccc2)cc1 (stereo not given)	none
O=C(c1cc(C2CC2)nc2ccc(Br)cc12)N1N=C(C(F)F)CC1(O)C(F)F (stereo not given)	none
O=C(Cc1ccc(F)cc1)Oc1ccc(C(=S)N2CCCC2)cc1	none
CCC(C)(c1nnnn1-c1c(C)cccc1C)N(N=O)c1cccc(C(F)(F)F)c1 (stereo not given)	L major viab 100
Cc1cc2nc(C)n(CCCNC(=O)Nc3ccc(F)cc3)c2cc1C	L major viab 91.0
COC(=O)[C@@]1(Cc2ccc(OC)cc2)[C@H]2c3cc(C(=O)N4CCCC4)n(Cc4ccc(OC)c(OC)c4)c3C[C@H]2CN1C(=O)c1ccccc1	none (no result: PfGluPho inh)
CCc1noc(C)c1C(=O)N1CCCC(N2CCN(c3cccc(Cl)c3)CC2)C1 (stereo not given)	none (no result: DTT redox prof, G6PDH CS, Diaph inh CS, Diaph act CS, L major viab)
COc1ccc(Cn2c(SCc3ccc(C)cc3)nc3cc(OC)c(OC)cc3c2=N)cc1Cl	L major viab 100
CCN(Cc1ccncc1)C(=S)Nc1c(C)cccc1C	none
Cn1c(-c2ccc3c(c2)OCO3)cnc1NCc1cccc(O)c1	L major viab 62.8
CC(Oc1coc(CN2CCN(C(=O)c3ccco3)CC2)cc1=O)c1ccccc1 (stereo not given)	none (no result: DTT redox prof, G6PDH CS, Diaph inh CS, Diaph act CS, L major viab)
Cc1ccccc1C(=O)NCC(=O)NNC(=O)c1cccc(Cl)c1	none (no result: DTT redox prof, G6PDH CS, Diaph inh CS, Diaph act CS, L major viab)
Cc1nnc(NC(=O)CSc2ccc3nnc(-c4cccnc4)n3n2)s1	none (no result: PfGluPho inh)
CCCNC(=O)COc1ccc(-c2nn(C)c(=O)c3ccccc23)cc1	none (no result: DTT redox prof, G6PDH CS, Diaph inh CS, Diaph act CS, L major viab)
C#CC(=O)N(c1ccc(OC)c(OC)c1)C(C(=O)NC1CCCC1)c1cccs1 (stereo not given)	L major viab 100
CCn1c(SCC(=O)N/N=C(\C)c2ccncc2)nnc1-c1ccc(C)cc1	none (no result: DTT redox prof, G6PDH CS, Diaph inh CS, Diaph act CS, L major viab)
CCOC(=O)c1cc(-c2ccc(F)cc2)n(CCC(=O)NC2CCN(Cc3ccccc3)CC2)c1C	L major viab 80
Cc1nc([N+](=O)[O-])c(Sc2nc3ccc([N+](=O)[O-])cc3[nH]2)n1Cc1ccccc1	L major viab 54
COc1ccc(NC(=O)c2cccc(NC(=O)C(C)C)c2)c([N+](=O)[O-])c1	L major viab 73
CCN(CC)C(=O)C1CCN(Cc2cccc(OCc3ccccc3)c2)CC1	L major viab 100
Cc1ccc(NC(=O)CCc2c[nH]c3ccccc23)nc1	none (no result: DTT redox prof, G6PDH CS, Diaph inh CS, Diaph act CS, L major viab)
O=C(Cc1ccccc1F)Nc1nc(-c2ccc(F)c(F)c2)cs1	none (no result: DTT redox prof, G6PDH CS, Diaph inh CS, Diaph act CS, L major viab)
C/[N+]([O-])=C/c1c(OCc2ccccc2)ccc2ccccc12	none (no result: DTT redox prof, G6PDH CS, Diaph inh CS, Diaph act CS, L major viab)
N#Cc1c2nc3ccccc3nc2n2cc(NC(=O)c3ccc(F)cc3)ccc12	Diaph inh CS 89.9
Cc1cccc(N=C2NC(=O)c3cc([N+](=O)[O-])ccc32)c1	none
COc1ccc(CN(C)CC(=O)Nc2cc3oc4ccccc4c3cc2OC)c(OC)c1	L major viab 97
Nc1nc(Nc2ccccc2)nc2ccccc12	L major viab 80
COc1cc(/C=N/n2nnnc2N)ccc1OCc1c(C)no[n+]1[O-]	L major viab 54
N#Cc1nc(COc2ccccc2)oc1NCCN1CCOCC1	none
Cc1ccc(CSC2=NCCN2S(=O)(=O)c2ccc(F)cc2)cc1	none (no result: DTT redox prof, G6PDH CS, Diaph inh CS, Diaph act CS, L major viab)
O=C(NC(Cc1c[nH]c2ccccc12)C(=O)Nc1ccc(F)c([N+](=O)[O-])c1)c1cccs1 (stereo not given)	L major viab 64.8
CCCCN(CCCC)CC(O)COc1ccccc1C(=O)Nc1ccccc1 (stereo not given)	L major viab 90.8
COc1ccc(S(=O)(=O)N2CCN(S(=O)(=O)c3ccc4c(c3)OCCO4)CC2)cc1	none
O=C1Nc2ccc(Br)cc2C1=Nc1ccc(-c2nnc3n2CCCCC3)cc1	L major viab 74.2 (no result: PfGluPho inh)
CN(C)c1ccc(NC2=C(Cl)C(=O)c3ccccc3C2=O)cc1	G6PDH CS 50.7

High-throughput results from PubChem.
